Screening results from PubChem.
hiPSC survival: enhancers of single-cell hiPSC survival, primary screen, ATPlite luminescence; survival enhancement, % at 20 µM; actives 0.044% (n = 360,000); 100% = ROCK inhibitor wells, 0% = DMSO; in the data active = survival enhancement above about 18%;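 also: cells exposed to compounds for 16 hours before the ATP read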
HKDC1 inhibitor: HKDC1 hexokinase inhibitors, primary screen, biochemical, fluorescence, uHTS | Q2TB90 | recombinant HKDC1, G6PDH/diaphorase resazurin coupled fluorescence | inhibition, % at 20 µM | AID 493160, 2011 | actives 0.16% (n = 340,000);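 active = inhibition above about 35% when tested at 20 µM, limit read from the data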;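 also: plate controls were DMSO wells with enzyme for no effect and DMSO wells lacking enzyme for full effect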
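Test system: recombinant HKDC1 (HK5) hexokinase enzyme, produced in-house / Doses: 20 µM test compound, 1% DMSO / Timing: 90 min, room temperature / Detection: G6PDH/diaphorase-coupled fluorescence, 1 mM NADP, 100 µM resazurin, 525/613 nm / Control set: DMSO wells with and without enzyme mix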
PfG6PD inh: PfG6PD enzyme inhibitors, primary screen, biochemical, fluorescence intensity, uHTS; glucose-6-phosphate dehydrogenase-6-phosphogluconolactonase (Plasmodium falciparum 3D7); PfGluPho enzyme, NADPH resazurin-diaphorase fluorescence; inhibition, % at 20 µM; actives 0.78% (n = 350,000);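 active = inhibition reaching at least a set limit at 20 µM in the primary screen, cut at about 59% in these data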;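 also: 0% = DMSO wells with substrate and 100% = DMSO wells lacking glucose-6-phosphate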
A3G deaminase: APOBEC3G DNA deaminase inhibitors, primary screen, biochemical, fluorescence, single-stranded DNA substrate, uHTS; recombinant A3G, ssDNA deamination FAM/TAMRA fluorescence; actives 0.28% (n = 330,000); inhibition, % at 20 µM;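 active = inhibition of at least 40% at 20 µM, with no more than 30% in the related APOBEC3A deaminase screen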;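 also: plate controls were DMSO wells with A3G for no effect and wells lacking A3G enzyme for full effect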
A3A deaminase: APOBEC3A ssDNA deaminase inhibitors, primary screen, selectivity assay for APOBEC3G inhibitor project, biochemical, FAM/TAMRA oligo cleavage fluorescence. inhibition, % at 20 µM. actives 0.41% (n = 330,000). recombinant A3A, FAM/TAMRA ssDNA deamination fluorescence. DNA dC->dU-editing enzyme APOBEC-3A (Homo sapiens), P31941;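 active = at least 40% inhibition at 20 µM here, with at most 30% in a related deaminase screen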;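 also: plate controls were A3A with DMSO for no effect and wells lacking A3A enzyme for full effect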
PfG6PD confirm: PfG6PD inhibitors, hit retest, confirmation, biochemical, fluorescence intensity, single concentration. recombinant PfGluPho, NADPH-diaphorase-resazurin fluorescence. shares compounds with PfG6PD inh. actives 34% (n = 2,400). inhibition, % at 20 µM;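 active = inhibition of at least 50% at 20 µM in any single replicate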;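 also: 0% = DMSO with substrate and 100% = DMSO lacking glucose-6-phosphate substrate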
Diaph ctr 10uM: diaphorase inhibitors and chemical oxidizers, confirmation, counter-screen for P. falciparum G6PD inhibitor project, biochemical, fluorescence intensity, 10 µM NADPH. shares compounds with PfG6PD inh. diaphorase-coupled resazurin reduction, NADPH 10 uM. inhibition, % at 20 µM. actives 39% (n = 820). AID 504862, 2011;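 active = average inhibition reaching 50% or more with the compound at 20 µM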;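 also: resorufin red fluorescence formed as diaphorase reduces resazurin using NADPH; 0% = DMSO with enzyme and 100% = DMSO without enzyme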
Diaphorase 30uM: diaphorase inhibitors and chemical oxidizers, confirmation, counter-screen for P. falciparum G6PD inhibitor project, biochemical, fluorescence intensity, 30 µM NADPH | shares compounds with PfG6PD inh | Diaphorase/resazurin coupled assay, resorufin fluorescence | inhibition, % at 20 µM | actives 29% (n = 820) | AID 504863, 2011;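 active = inhibition averaging 50% or more, tested at 20 µM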;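 also: 0% = DMSO with enzyme and 100% = DMSO wells lacking diaphorase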
* = called active by the depositor; · = not tested or not shown. An excerpt weighted towards active compounds, which were near 1.4% of everything screened.

SMILES	hiPSC survival	HKDC1 inhibitor	PfG6PD inh	A3G deaminase	A3A deaminase	PfG6PD confirm	others
CC1N(C(=O)N2CCOCC2)CCN1S(=O)(=O)c1cccc(C(F)(F)F)c1 (stereo not drawn)	0	-4	-2	-8	-2	·
Cc1ccc(O)c(CP(=O)(c2ccccc2)c2ccccc2)c1	3	-5	14	-6	0	·
COCCn1c(SCC(=O)N2CCc3ccccc32)nc2c(c1=O)SC(C)C2 (stereo not drawn)	-1	6	17	-13	-2	·
O=C(Nc1nnc(S(=O)(=O)N2CCCCCC2)s1)c1ccc(Br)cc1	0	-1	72*	-9	-4	9
O=C(c1[nH]c(C(F)(F)F)nc1-c1ccccc1)N1CCN(Cc2c(F)cccc2Cl)CC1	0	·	·	·	·	·
CC(=O)CSc1ccc(-c2nc3cc(C)c(C)cc3[nH]2)cn1	-4	-4	67*	-11	-4	20
CC(C)(C)OC(=O)N1CCN(C(=O)c2ncn(Cc3ccccc3)c2C(=O)N2CCN(C(=O)OC(C)(C)C)CC2)CC1	-1	0	1	-9	-1	·
CCCCn1c(SCC(=O)c2ccc(OC)cc2OC)nc2cc(S(N)(=O)=O)ccc21	-1	6	96*	10	3	42
COc1ccc2c(c1)sc1nc(-c3ccccc3)cn12	-9	7	98*	1	0	26
Cc1ccc(Cc2c(-c3ccc(Cl)cc3)nc3ccc(Cl)cn23)cc1	-2	·	86*	·	·	0
CCN1CCN(c2ccc(S(=O)(=O)N3CCOCC3)cc2NC(=O)c2ccc(C)c(C)c2)CC1	0	0	12	-6	24	·
COc1cc(C(=O)O/N=C2\C=CC(=O)C(C)=C2)cc(OC)c1OC	-6	-7	68*	-10	-2	49*	Diaph ctr 10uM=89*;Diaphorase 30uM=90*
CCOC(=O)Nc1ccc(NCc2ccc(F)cc2)nc1N	-4	32	98*	-16	-8	79*	Diaph ctr 10uM=11;Diaphorase 30uM=12
Cc1cc(C)nc(SCC(=O)N/N=C/c2cccc([N+](=O)[O-])c2)n1	0	10	93*	2	-1	30
CCN(CC)c1ccc(C=Nc2ccccc2C)c(O)c1	-1	2	59*	-5	-1	28
C=CCC[C@H](Cc1ccc(F)cc1)C(=O)OC[C@@H](Cc1c[nH]c2ccccc12)NC(=O)[C@H](CC=C)CC(=O)N(CCO)Cc1ccccc1	-3	2	26	-8	-1	·
COc1ccc(C(NC(=O)C2CCN(CCOc3ccc(Cl)cc3)CC2)c2cccs2)cc1 (stereo not drawn)	10	·	·	·	·	·
COc1ccc2nc(C)cc(SCC(=O)N/N=C/c3c(OC)ccc4ccccc34)c2c1	-1	13	-5	·	·	·
Cc1cc(=O)c2c(o1)C(=O)c1occc1C2=O	-1	23	86*	·	·	53*	Diaph ctr 10uM=65*;Diaphorase 30uM=62*
CN1/C(=C\C(=O)c2cccs2)Sc2ccccc21	-3	-1	105*	3	-2	62*	Diaph ctr 10uM=41;Diaphorase 30uM=35
S=c1nc[nH]c2c1ncn2-c1ccc(Cl)cc1	-2	-5	66*	·	·	24
Cc1cc(C(=O)NCCN2CCOCC2)c2ccccc2n1	1	-2	-4	1	0	·
CC1CCc2[nH]c3ccc(C(=O)N(C)CC(=O)Nc4ccccc4Cl)cc3c2C1 (stereo not drawn)	0	-3	60*	-5	-5	24
Cn1c2ccccc2c(=O)c2ccc(C#CC3(N)CCCCC3)cc21	-1	10	20	-7	-1	·
COc1ccccc1/C=N/NC(=O)CO	-1	-8	25	-10	-3	·
SMILES	hiPSC survival	HKDC1 inhibitor	PfG6PD inh	A3G deaminase	A3A deaminase	PfG6PD confirm	others
Cc1c(C=O)c2ccccn2c1C(=O)c1cccs1	0	-9	5	2	3	·
CC(C)(C)Nc1nc(-c2ccc3c(c2)CCN3C(=O)C2CC2)cs1	0	-12	70*	-10	-3	17
CC(C)NC(=O)N(C)C[C@H]1OCCCC[C@@H](C)Oc2ccc(N(C)C)cc2C(=O)N([C@H](C)CO)C[C@@H]1C	0	·	·	·	·	·
Cc1nc(NC(=O)c2ccc(Cl)cc2)sc1Cc1ccc2c(c1)OCO2	-1	-13	60*	16	-5	29
O=C(NCc1cccnc1)c1cc(C2CCCN(C(=O)c3cccc(O)c3)C2)on1 (stereo not drawn)	-2	·	·	·	·	·
CC(C)C(NC(=O)c1ccc2c(c1)OCO2)C(=O)N/N=C/c1cccs1 (stereo not drawn)	-2	14	-9	-6	10	·
Fc1cccc(Nc2ncnc3c2cnn3-c2ccccc2)c1	1	1	70*	-10	0	13
CC1(OC(=O)CCc2ccccc2)C(=O)C=C2C=C(c3ccc(C#N)cc3)N(c3ccccc3)C=C2C1=O (stereo not drawn)	-2	32	72*	-14	-4	23
O=[N+]([O-])c1ccc(Cl)c(S(=O)(=O)Nc2cccc(S(=O)(=O)NC3=NCCC3)c2)c1	3	13	67*	3	0	42
Clc1cccc(-c2nc3ccc(Br)cn3c2Cc2ccsc2)c1	-1	·	·	·	·	·
CCOc1ccc(N2CSC3=C(C#N)C(c4ccco4)CC(=O)N3C2)cc1 (stereo not drawn)	1	-1	4	85	84	·
Cc1ccccc1OCc1nc2ccc(S(=O)(=O)N3CCOCC3)cc2[nH]1	0	-16	64*	34	4	28
S=c1[nH]nc(Nc2cccc(Cl)c2)s1	0	-6	-9	23	-1	·
COc1ccc2nc(N(CCN(C)C)C(=O)c3ccc4ncsc4c3)sc2c1	-2	·	34	·	·	·
Cc1ccc(-c2c(C(=O)N/N=C/c3ccsc3)nnn2-c2nonc2N)cc1	0	1	82*	0	0	54*	Diaph ctr 10uM=46;Diaphorase 30uM=47
COc1ccc(-n2c(SCC#N)nc3c(sc(=S)n3-c3ccccc3)c2=O)c(OC)c1	1	-2	91*	26	-3	41
COc1ccc2nc(NC(=O)CSCc3c(C)noc3C)sc2c1	0	3	-9	-10	2	·
